ChEMBL document CHEMBL1158112, “A nitrogen-containing 3-alkyl-1,4-benzoquinone and a gomphilactone derivative from Embelia ribes” (J Nat Prod, 2006)
Activity calls are given as the source filed them. The rule behind the calls is not given here.

Key:
[1] = tested on: Bel-7402; assay: Cytotoxicity against human Bel-7402 cells after 96 hrs by MTT assay; type: functional, cell-based; details: Bel-7402, 96 h
Method in brief: (§1)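 Cells grown in RPMI1640 with 10% FBS, 100 units/mL penicillin and 100 µg/mL streptomycin, at 37 °C in humidified 5% CO2. Seeded at 1200 cells/well; compounds added after 24 h at five concentrations (final DMSO 0.1%), triplicate wells.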

[2] = tested on: BGC-823; assay: Cytotoxicity against human BGC-823 cells after 96 hrs by MTT assay; type: functional, cell-based; details: BGC-823, 96 h; method in brief: as §1
[3] = tested on: HCT-8; assay: Cytotoxicity against human HCT8 cells after 96 hrs by MTT assay; type: functional, cell-based; details: HCT-8, 96 h; method in brief: as §1
[4] = tested on: A2780; assay: Cytotoxicity against human A2780 cells after 96 hrs by MTT assay; type: functional, cell-based; details: A2780, 96 h; method in brief: as §1
[5] = tested on: A549; assay: Cytotoxicity against human A549 cells after 96 hrs by MTT assay; type: functional, cell-based; details: A549, 96 h; method in brief: as §1
[6] = molecular target: T1, Tyrosine-protein phosphatase non-receptor type 1 (Homo sapiens) (UniProt P18031); assay: Inhibition of PTP1B at 50 uM
T1 sequence (whole entry): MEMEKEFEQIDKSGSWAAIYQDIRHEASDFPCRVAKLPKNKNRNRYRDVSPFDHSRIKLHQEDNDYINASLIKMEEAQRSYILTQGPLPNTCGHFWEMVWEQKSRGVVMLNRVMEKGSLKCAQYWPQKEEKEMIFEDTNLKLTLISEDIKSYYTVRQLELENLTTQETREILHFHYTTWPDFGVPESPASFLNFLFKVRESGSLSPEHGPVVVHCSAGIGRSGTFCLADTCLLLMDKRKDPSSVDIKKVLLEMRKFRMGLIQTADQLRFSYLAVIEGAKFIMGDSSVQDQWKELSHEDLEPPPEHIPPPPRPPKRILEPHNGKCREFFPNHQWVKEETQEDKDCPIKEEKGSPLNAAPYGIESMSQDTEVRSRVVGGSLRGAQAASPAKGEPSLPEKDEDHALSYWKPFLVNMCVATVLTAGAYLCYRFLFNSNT

[7] = molecular target: Prothrombin (Homo sapiens) (UniProt P00734); assay: Inhibition of thrombin at 50 uM

Structure (SMILES) | IC50 [1] | IC50 [2] | IC50 [3] | IC50 [4] | IC50 [5] | Activity [6] | Activity [7]
COc1cc([C@H]2c3c(cc(OC)c(O)c3OC)C[C@@H](CO)[C@@H]2CO[C@@H]2O[C@H](CO)[C@@H](O)[C@H](O)[C@H]2O)cc(OC)c1O | > 10 µg/mL | > 10 µg/mL | > 10 µg/mL | > 10 µg/mL | > 10 µg/mL | inactive | inactive
COc1cc(O[C@@H]2O[C@H](CO)[C@@H](O)[C@H](O)[C@H]2O)cc(OC)c1O [KOABURASIDE] | > 10 µg/mL | > 10 µg/mL | > 10 µg/mL | > 10 µg/mL | > 10 µg/mL | inactive | inactive
CC[C@H](CC[C@@H](C)[C@H]1CC[C@H]2[C@@H]3CC=C4C[C@@H](O[C@@H]5O[C@H](CO)[C@@H](O)[C@H](O)[C@H]5O)CC[C@]4(C)[C@H]3CC[C@]12C)C(C)C [SITOGLUSIDE] | > 10 µg/mL | > 10 µg/mL | > 10 µg/mL | > 10 µg/mL | > 10 µg/mL | inactive | inactive
CCCCC/C=C\C/C=C\CCCCCCCc1cc(O)cc(O)c1 | 1910 nM | 1790 nM | 1540 nM | 1570 nM | 1420 nM | inactive | inactive
CCCCCc1cc(O)cc(OC)c1 | > 10 µg/mL | > 10 µg/mL | > 10 µg/mL | > 10 µg/mL | > 10 µg/mL | inactive | inactive
CCCCCCCCCCCCCC1=C(O)/C(=C2\C(=O)Oc3c2cc(O)c(O)c3CCCCCCCCCCCCC)OC1=O | > 10 µg/mL | > 10 µg/mL | > 10 µg/mL | > 10 µg/mL | > 10 µg/mL | inactive | inactive
CC[C@H](CC[C@@H](C)[C@H]1CC[C@H]2[C@@H]3CC=C4C[C@@H](O)CC[C@]4(C)[C@H]3CC[C@]12C)C(C)C [BETA-SITOSTEROL] | > 10 µg/mL | > 10 µg/mL | > 10 µg/mL | > 10 µg/mL | > 10 µg/mL | inactive | inactive
CCCCCCCCCCCCCC1=C(O)C(=O)C=C(NCCCC(=O)O)C1=O | > 10 µg/mL | > 10 µg/mL | > 10 µg/mL | > 10 µg/mL | > 10 µg/mL | inactive | inactive
CC[C@@]1(O)C(=O)OCc2c1cc1n(c2=O)Cc2cc3c(CN(C)C)c(O)ccc3nc2-1 [TOPOTECAN] | 1400 nM | 3800 nM | 1200 nM | 1200 nM | 3500 nM |  | 
CCCCCCCC/C=C\CCCCCCCc1cc(O)cc(O)c1 | 1070 nM | 1430 nM | 780 nM | 1060 nM | 460 nM | inactive | inactive
COc1cc(O)cc(OC)c1O[C@@H]1O[C@H](CO)[C@@H](O)[C@H](O)[C@H]1O [LEONURISIDE] | > 10 µg/mL | > 10 µg/mL | > 10 µg/mL | > 10 µg/mL | > 10 µg/mL | inactive | inactive
CCCCCCCCCCCCCCCc1cc(O)cc(O)c1 [CARDOL] | 1930 nM | 1740 nM | 1480 nM | 1310 nM | 1430 nM | inactive | inactive
CCCCCCCCCCCCCC1=C(O)C(=O)C=C(O)C1=O [Rapanone] | 1460 nM | 1890 nM | 1520 nM | 1820 nM | 1580 nM | inactive | inactive
Oc1cc(O)c2c(c1)O[C@H](c1ccc(O)c(O)c1)[C@@H](O)C2 [CIANIDANOL] | > 10 µg/mL | > 10 µg/mL | > 10 µg/mL | > 10 µg/mL | > 10 µg/mL | inactive | inactive
